# Results published in ChEMBL document CHEMBL3352165 (Eur J Med Chem, 2014).
# pIC50: −log10 of the molar value. Active and inactive are the calls of the source. The calls are words filed in the database; no cut-off is given here.
# Columns and labels:
# [1] = AUC (0 to 24 hrs) in Beagle dog at 240 mg/kg, po administered as single dose measured after 0.25 to 24 hrs post dose by LC/MS/MS method; type: ADME, organism-based, Canis lupus familiaris; parameters: time < 24 hr, dose 240 mg/kg, route oral; conditions: plasma
# How it was run: (§1)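 Single oral gavage of 240 mg/kg to beagle dogs (n = 6). Blood sampled at 0.25–24 h, kept on ice, centrifuged within 1 h (1000 × g, 4 °C, 15 min), plasma stored at −20 °C. Drug quantified by validated LC/MS/MS. AUC0–24 from non-compartmental analysis; Cmax and MRT taken directly from concentration–time data.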
# BT-474 [2] = assay: Induction of cell cycle arrest in human BT474 cells assessed as accumulation at S phase at 0.01 uM incubated for 12 hrs by propidium iodide staining based flow cytometry (reference value: 19%); type: functional
# [3] = target: T1, Epidermal growth factor receptor (Homo sapiens, UniProt P00533); assay: Inhibition of HER1 (unknown origin) assessed as reduction in autophosphorylation by ELISA method
# T1 sequence (P00533 whole entry): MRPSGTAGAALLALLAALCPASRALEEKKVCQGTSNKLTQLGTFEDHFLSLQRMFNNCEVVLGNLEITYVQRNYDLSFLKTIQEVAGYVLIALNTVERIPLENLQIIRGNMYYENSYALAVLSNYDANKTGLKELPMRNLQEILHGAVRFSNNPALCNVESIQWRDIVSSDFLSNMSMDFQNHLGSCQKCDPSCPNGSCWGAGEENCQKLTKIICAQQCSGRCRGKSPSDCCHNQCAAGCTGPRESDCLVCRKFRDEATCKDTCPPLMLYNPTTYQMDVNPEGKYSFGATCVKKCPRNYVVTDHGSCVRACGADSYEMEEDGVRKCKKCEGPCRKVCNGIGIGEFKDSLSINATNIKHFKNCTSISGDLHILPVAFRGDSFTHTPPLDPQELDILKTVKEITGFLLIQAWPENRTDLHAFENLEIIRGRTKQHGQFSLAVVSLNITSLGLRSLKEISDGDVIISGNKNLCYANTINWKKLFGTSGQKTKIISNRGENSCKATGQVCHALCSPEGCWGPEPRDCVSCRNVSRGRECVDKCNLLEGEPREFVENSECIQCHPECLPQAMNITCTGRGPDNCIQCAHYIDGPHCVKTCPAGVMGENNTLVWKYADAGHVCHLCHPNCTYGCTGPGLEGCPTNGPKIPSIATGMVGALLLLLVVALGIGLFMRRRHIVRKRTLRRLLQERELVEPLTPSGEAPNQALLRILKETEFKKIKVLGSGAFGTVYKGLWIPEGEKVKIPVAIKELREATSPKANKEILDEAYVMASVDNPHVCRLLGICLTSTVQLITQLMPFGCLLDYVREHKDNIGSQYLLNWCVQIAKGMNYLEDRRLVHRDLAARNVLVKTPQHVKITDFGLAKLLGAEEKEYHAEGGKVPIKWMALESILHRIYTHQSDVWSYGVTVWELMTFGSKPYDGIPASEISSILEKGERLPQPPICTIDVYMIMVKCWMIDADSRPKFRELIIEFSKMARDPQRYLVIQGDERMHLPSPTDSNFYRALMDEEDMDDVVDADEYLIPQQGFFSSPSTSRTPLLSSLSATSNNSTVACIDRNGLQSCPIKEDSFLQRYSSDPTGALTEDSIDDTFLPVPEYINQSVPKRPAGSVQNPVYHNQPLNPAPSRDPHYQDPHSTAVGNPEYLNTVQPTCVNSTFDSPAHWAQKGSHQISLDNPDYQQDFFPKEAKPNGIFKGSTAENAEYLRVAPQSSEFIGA
# [4] = target: T1, Epidermal growth factor receptor; conditions: A-431, 0.001 to 1 uM
# BT-474 [5] = assay: Induction of cell cycle arrest in human BT474 cells assessed as accumulation at G2/M phase at 0.001 uM incubated for 12 hrs by propidium iodide staining based flow cytometry (reference value: 14%); type: functional
# [6] = Cytotoxicity against human SKBR3 cells assessed as inhibition of cell growth after 72 hrs by sulforhodamine B assay; type: functional, cell-based; conditions: SK-BR-3, 72 h
# How it was run: (§2)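 Cells grown in RPMI-1640 with 5% FBS and plated at 5.0×10^4/ml. Next day exposed to 0.5–5000 ng/ml for 3 days. Survival read by sulforhodamine B staining. IC50 taken from growth curves; mean of at least three determinations.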
# BT-474 [7] = assay: Induction of cell cycle arrest in human BT474 cells assessed as accumulation at G1 phase at 0.1 uM incubated for 12 hrs by propidium iodide staining based flow cytometry (reference value: 67%); type: functional
# [8] = Mean residence time in Beagle dog at 240 mg/kg, po administered as single dose measured after 0.25 to 24 hrs post dose by LC/MS/MS method; type: ADME, organism-based, Canis lupus familiaris; parameters: dose 240 mg/kg, route oral; conditions: in vivo; how it was run: as §1
# BT-474 [9] = assay: Induction of cell cycle arrest in human BT474 cells assessed as accumulation at S phase at 0.1 uM incubated for 12 hrs by propidium iodide staining based flow cytometry (reference value: 19%); type: functional
# [10] = target: Mast/stem cell growth factor receptor Kit (Homo sapiens, UniProt P10721); assay: Inhibition of c-KIT phosphorylation (unknown origin) expressed in human NCI-H526 cells at 0.001 to 1 uM incubated for 2 hrs by Western blot method; type: cell-based
# Chain of Mast/stem cell growth factor receptor Kit (P10721 whole entry): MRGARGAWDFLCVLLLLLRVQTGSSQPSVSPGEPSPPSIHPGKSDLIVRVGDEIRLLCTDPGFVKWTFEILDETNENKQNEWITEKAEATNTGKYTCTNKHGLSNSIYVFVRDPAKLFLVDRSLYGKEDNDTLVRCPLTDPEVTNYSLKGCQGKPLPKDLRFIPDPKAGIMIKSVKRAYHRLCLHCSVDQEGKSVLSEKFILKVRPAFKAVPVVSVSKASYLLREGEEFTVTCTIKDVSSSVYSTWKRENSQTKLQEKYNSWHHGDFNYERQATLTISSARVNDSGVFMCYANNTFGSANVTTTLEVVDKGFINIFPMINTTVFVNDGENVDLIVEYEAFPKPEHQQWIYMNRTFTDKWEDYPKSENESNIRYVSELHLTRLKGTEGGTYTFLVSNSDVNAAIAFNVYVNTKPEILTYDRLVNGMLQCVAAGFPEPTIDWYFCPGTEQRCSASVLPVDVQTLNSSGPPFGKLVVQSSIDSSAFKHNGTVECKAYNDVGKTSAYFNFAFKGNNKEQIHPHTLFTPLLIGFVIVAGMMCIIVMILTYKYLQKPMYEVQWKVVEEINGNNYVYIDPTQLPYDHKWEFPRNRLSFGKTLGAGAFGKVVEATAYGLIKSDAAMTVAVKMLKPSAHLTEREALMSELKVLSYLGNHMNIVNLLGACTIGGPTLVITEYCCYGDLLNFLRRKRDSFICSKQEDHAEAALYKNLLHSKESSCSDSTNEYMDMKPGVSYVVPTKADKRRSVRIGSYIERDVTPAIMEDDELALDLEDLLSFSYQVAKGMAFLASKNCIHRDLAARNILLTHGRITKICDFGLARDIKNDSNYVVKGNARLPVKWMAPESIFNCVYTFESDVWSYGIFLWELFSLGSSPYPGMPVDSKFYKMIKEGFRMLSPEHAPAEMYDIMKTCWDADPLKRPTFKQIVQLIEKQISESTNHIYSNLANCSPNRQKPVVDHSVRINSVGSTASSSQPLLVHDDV
# How it was run: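 Cells grown to half-confluence and serum-starved 24 h, then treated 2 h at 0.001, 0.01, 0.1 and 1 µM. Afterwards stimulated at 37 °C with 20 ng/ml SCF-1, PDGF-BB or VEGF as appropriate to the receptor. Phosphorylation assessed by western blot.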
# MRC5 = assay: cells; conditions: Homo sapiens, MRC5, 72 h
# [11] = target: Platelet-derived growth factor receptor beta (Homo sapiens, UniProt P09619); conditions: U-87MG ATCC, 0.001 to 1 uM
# Chain of Platelet-derived growth factor receptor beta (P09619 whole entry): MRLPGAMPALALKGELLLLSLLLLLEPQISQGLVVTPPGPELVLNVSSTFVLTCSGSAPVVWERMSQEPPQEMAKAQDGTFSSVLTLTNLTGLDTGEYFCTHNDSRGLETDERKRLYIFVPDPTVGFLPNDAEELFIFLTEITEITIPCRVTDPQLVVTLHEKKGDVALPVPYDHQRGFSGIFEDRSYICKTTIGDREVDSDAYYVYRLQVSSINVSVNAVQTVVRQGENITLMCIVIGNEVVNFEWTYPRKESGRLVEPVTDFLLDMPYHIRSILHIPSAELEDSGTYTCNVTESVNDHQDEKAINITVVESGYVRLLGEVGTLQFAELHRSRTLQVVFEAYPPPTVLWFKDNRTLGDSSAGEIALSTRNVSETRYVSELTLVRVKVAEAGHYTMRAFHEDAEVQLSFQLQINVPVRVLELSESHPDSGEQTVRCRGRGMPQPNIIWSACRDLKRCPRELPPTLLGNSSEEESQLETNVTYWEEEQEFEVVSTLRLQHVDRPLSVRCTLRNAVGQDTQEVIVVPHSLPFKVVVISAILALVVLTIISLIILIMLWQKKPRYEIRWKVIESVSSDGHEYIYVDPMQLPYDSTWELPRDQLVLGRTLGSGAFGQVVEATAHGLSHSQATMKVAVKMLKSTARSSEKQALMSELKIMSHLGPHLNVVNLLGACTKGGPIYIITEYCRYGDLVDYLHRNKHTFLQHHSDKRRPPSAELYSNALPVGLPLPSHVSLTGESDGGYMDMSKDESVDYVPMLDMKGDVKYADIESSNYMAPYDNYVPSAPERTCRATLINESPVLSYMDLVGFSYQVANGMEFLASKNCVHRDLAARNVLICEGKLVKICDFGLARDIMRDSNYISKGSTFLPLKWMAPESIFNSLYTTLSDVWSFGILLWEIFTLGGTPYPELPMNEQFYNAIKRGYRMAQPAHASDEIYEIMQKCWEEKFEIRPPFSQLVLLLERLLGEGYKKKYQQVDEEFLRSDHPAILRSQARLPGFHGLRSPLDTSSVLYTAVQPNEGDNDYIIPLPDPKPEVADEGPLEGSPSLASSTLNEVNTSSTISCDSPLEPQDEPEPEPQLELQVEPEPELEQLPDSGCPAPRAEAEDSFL
# A-431 = assay: Cytotoxicity against human A431 cells assessed as inhibition of cell growth after 72 hrs by sulforhodamine B assay; type: functional, cell-based; conditions: A-431, 72 h; how it was run: as §2
# [12] = target: Receptor tyrosine-protein kinase erbB-2 (Homo sapiens, UniProt P04626); conditions: BT-474, 0.001 to 1 uM
# Chain of Receptor tyrosine-protein kinase erbB-2 (P04626 whole entry): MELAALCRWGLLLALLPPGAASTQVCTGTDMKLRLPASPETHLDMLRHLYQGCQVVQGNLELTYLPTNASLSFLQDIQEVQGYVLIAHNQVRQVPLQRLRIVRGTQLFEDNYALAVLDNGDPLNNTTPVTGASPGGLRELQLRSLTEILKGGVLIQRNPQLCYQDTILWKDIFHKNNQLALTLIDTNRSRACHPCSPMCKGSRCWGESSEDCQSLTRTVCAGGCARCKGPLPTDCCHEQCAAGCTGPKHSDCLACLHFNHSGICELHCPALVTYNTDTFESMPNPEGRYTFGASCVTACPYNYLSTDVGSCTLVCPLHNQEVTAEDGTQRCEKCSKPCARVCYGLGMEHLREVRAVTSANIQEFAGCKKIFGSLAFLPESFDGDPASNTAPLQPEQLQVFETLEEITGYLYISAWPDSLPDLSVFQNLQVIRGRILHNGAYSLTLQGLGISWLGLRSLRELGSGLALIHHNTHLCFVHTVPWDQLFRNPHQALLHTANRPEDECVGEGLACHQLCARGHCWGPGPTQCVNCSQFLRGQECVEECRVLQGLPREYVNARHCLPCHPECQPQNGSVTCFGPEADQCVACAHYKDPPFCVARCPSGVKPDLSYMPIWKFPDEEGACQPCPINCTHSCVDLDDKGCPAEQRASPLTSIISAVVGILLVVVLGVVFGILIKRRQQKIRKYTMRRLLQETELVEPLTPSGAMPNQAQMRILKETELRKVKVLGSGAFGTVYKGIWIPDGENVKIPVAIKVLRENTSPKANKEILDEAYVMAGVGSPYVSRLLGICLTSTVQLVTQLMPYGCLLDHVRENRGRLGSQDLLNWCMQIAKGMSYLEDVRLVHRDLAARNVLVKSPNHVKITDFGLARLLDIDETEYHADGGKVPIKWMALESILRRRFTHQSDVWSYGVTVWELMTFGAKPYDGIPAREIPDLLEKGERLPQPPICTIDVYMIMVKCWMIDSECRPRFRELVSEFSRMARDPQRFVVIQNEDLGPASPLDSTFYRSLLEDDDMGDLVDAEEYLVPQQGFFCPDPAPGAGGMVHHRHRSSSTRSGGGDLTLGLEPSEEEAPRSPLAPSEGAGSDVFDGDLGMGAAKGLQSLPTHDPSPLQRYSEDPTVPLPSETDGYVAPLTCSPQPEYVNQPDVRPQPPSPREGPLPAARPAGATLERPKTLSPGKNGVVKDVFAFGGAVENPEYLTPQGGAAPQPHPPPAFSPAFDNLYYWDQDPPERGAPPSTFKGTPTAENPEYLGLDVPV
# BT-474 [13] = assay: Induction of apoptosis in human BT474 cells at 0.1 uM incubated for 12 hrs by propidium iodide staining based flow cytometry (reference value: 1%); type: functional
# BT-474 [14] = assay: Induction of cell cycle arrest in human BT474 cells assessed as accumulation at S phase at 0.001 uM incubated for 12 hrs by propidium iodide staining based flow cytometry (reference value: 19%); type: functional
# [15] = AUC (0 to infinity) in Beagle dog at 240 mg/kg, po dosed for 14 days by LC/MS/MS method; type: ADME, organism-based, Canis lupus familiaris; parameters: time infinity, dose 240 mg/kg, route oral; conditions: plasma
# How it was run: (§3)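 Beagle dogs (n = 6) dosed by oral gavage at 240 mg/kg daily for 14 consecutive days. Blood taken predose and at 0.25–24 h on days 1 and 14, plasma stored at −20 °C, analysed by validated LC/MS/MS. Half-life and AUC by model-independent methods; Cmax and MRT read from concentration–time data.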
# BT-474 [16] = assay: Induction of cell cycle arrest in human BT474 cells assessed as accumulation at G1 phase at 0.001 uM incubated for 12 hrs by propidium iodide staining based flow cytometry (reference value: 67%); type: functional
# NCI-H460 = assay: cells; conditions: Homo sapiens, NCI-H460, 72 h
# BT-474 [17] = assay: Induction of apoptosis in human BT474 cells at 0.01 uM incubated for 12 hrs by propidium iodide staining based flow cytometry (reference value: 1%); type: functional
# [18] = Antitumor activity against human Calu3 cells xenografted in BALB/cA mouse assessed as tumor growth inhibition at 100 mg/kg, po; type: functional; conditions: Calu-3, read-out: TGI
# How it was run: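 Female BALB/cA nude mice, 6–7 weeks old, implanted s.c. on midright side with 2×10^6 Calu-3 cells in 0.2 ml PBS. Grouped at 60–150 mm³ tumour volume (6 per treated group, 12 vehicle). Oral dosing in 0.5% CMC with 0.1% Tween-80. Caliper volume = L×W²×0.5; inhibition = (1 − T/C)×100% on relative tumour volume; weight tracked for 21 d.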
# [19] = Elimination half life in Beagle dog at 240 mg/kg, po dosed for 14 days by LC/MS/MS method; type: ADME, organism-based, Canis lupus familiaris; parameters: dose 240 mg/kg, route oral; conditions: in vivo, read-out: beta t1/2 (converted); how it was run: as §3
# [20] = target: T1, Epidermal growth factor receptor; conditions: A-431, 0.001 to 10 uM
# BT-474 [21] = assay: Induction of cell cycle arrest in human BT474 cells assessed as accumulation at S phase at 10 uM incubated for 12 hrs by propidium iodide staining based flow cytometry (reference value: 19%); type: functional
# [22] = AUC (0 to 24 hrs) in Beagle dog at 240 mg/kg, po dosed for 14 days by LC/MS/MS method; type: ADME, organism-based, Canis lupus familiaris; parameters: time < 24 hr, dose 240 mg/kg, route oral; conditions: plasma; how it was run: as §3
# BT-474 [23] = assay: Induction of cell cycle arrest in human BT474 cells assessed as accumulation at G1 phase at 0.01 uM incubated for 12 hrs by propidium iodide staining based flow cytometry (reference value: 67%); type: functional
# BT-474 [24] = assay: Induction of cell cycle arrest in human BT474 cells assessed as accumulation at G1 phase at 10 uM incubated for 12 hrs by propidium iodide staining based flow cytometry (reference value: 67%); type: functional
# BT-474 [25] = assay: Induction of cell cycle arrest in human BT474 cells assessed as accumulation at G1 phase at 1 uM incubated for 12 hrs by propidium iodide staining based flow cytometry (reference value: 67%); type: functional
compound,measurement,setting,value
CN(C)[C@H](CS(C)(=O)=O)c1ccc(-c2ccc3ncnc(Nc4ccc(OCc5cccc(F)c5)c(Cl)c4)c3c2)o1,AUC(0-t) at 24 h,[1],29.8 µg·h/mL
same,Activity,BT-474 [2],9%
same,pIC50,[3],8.39
same,inhibition,[4],Dose-dependent effect
same,Activity,BT-474 [5],14%
same,pIC50,[6],7.74
same,Activity,BT-474 [7],84%
same,MRT,[8],6.1 h
same,Activity,BT-474 [9],5%
same,inhibition,[10],inactive
same,pIC50,MRC5,< 4.00
same,inhibition,[11],inactive
same,pIC50,A-431,6.20
same,inhibition,[12],Dose-dependent effect
same,Activity,BT-474 [13],4%
same,Activity,BT-474 [14],16%
same,AUC(0-inf),[15],30.6 µg·h/mL
same,Activity,BT-474 [16],70%
same,pIC50,NCI-H460,< 4.00
same,Activity,BT-474 [17],1%
same,inhibition in vivo at 100 mg/kg,[18],68%
same,half-life,[19],4.8 h
same,inhibition,[20],Dose-dependent effect
same,Activity,BT-474 [21],8%
same,AUC at 24 h,[22],29.8 µg·h/mL
same,Activity,BT-474 [23],77%
same,Activity,BT-474 [24],80%
same,Activity,BT-474 [25],82%
